Bioassay records from PubChem BioAssay.
In the library only some 1.9% were active in any assay of this set; here they are far more common.
Neddylation inh = blocks human cullin neddylation. P61081+Q13564. TR-FRET cullin neddylation, biochemical. inhibition, % at 25 µM. 360,000 compounds, 0.58% hits; in the data active = inhibition above about 36%
HIF activator = HIF pathway transcriptional activation; U2OS HRE-luciferase reporter, luminescence; normalized: DMSO 0%, desferrioxamine 100%; activation, % at 7.5 µM (by protocol); 300,000 compounds, 0.32% hits; AID 1910;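 active = mean activation of at least 10% of the iron chelator positive control signal, with at least half of replicates also reaching 10%; inconclusive = mean and replicate majority disagree about reaching 10%; inactive = mean and most replicates under 10%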
proCasp3 act = procaspase-3 (human) activation; P42574; recombinant procaspase-3 D3A, Ac-DEVD-pNA absorbance 405 nm; 330,000 compounds, 0.11% hits; activation, % at 8.5 µM;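 active = activation above the mean of all tested compounds plus 3 SD, cut at about 21% in these data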
Target sequence (P42574 whole entry D9A/D28A/D175A): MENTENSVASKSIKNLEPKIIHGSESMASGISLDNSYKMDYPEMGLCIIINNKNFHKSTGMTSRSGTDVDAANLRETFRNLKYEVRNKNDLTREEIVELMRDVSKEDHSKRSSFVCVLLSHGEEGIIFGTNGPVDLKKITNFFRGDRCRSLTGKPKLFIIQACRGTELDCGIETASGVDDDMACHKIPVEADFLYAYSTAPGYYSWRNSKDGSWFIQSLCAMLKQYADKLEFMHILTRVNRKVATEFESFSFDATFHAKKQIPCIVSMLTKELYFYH
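Assay system: Procaspase-3 D3A mutant, all three cleavage aspartates alanine. Buffer or medium: Zinc-free HEPES saline buffer with Triton X-100. Times: 1 h compound preincubation, 2 h substrate hydrolysis at 25 °C. Measured by: 405 nm absorbance of p-nitroaniline, reads at 0 and 120 min. Read-out basis: percent activation relative to control range. Replicates: singlicate.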
GAA850 FXN act = frataxin GAA850 promoter activation. HEK293 lucGAA850 FXN promoter luciferase reporter, 24 h; percent of 10 µM SAHA response. activation, % at 6 µM. 360,000 compounds, 0.56% hits. AID 540364;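 active = activation above the average of all compounds screened plus 3 SD, cutoff fixed separately per campaign, cut at about 7.5% in these data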
procasp7 counter = counter-screen: procaspase-7 (human) activation; P55210; recombinant procaspase-7, Ac-DEVD-pNA absorbance 405 nm; D23A/D198A/D206A triple mutant, cannot self-cleave; scale: DMSO 0, 5 µM enzyme 100; activation, % at 8.5 µM; 330,000 compounds, 0.093% hits;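 active = percent activation above the screen-wide mean plus 3 SD, cut at about 25% in these data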
Target sequence (P55210 whole entry D23A/D198A/D206A): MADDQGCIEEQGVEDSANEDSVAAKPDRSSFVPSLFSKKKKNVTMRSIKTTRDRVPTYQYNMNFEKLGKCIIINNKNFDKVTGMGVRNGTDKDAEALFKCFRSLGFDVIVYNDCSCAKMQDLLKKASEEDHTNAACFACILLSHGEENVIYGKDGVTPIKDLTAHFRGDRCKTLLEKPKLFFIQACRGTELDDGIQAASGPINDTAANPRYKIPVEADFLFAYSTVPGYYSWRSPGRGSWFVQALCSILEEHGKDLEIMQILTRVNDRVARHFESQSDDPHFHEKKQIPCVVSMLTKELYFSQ
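Detection: p-Nitroaniline absorbance at 405 nm, read at 0 and 120 min; system: Uncleavable procaspase-7 mutant enzyme; evaluation: % activation from two-timepoint absorbance difference, scaled to controls; times: 1 h enzyme–compound preincubation and 2 h substrate reaction, both 25 °C; buffer or medium: Zinc-free HEPES pH 7.4 with 300 mM NaCl, 0.01% Triton X-100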
Calb FLC = affects C. albicans growth with fluconazole; 300,000 compounds, 0.57% hits; C. albicans CaCi-2 + fluconazole, Alamar Blue growth, 48 h; growth inhibition, % (test concentration not listed);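 active = growth inhibition above about 58% in most replicates, limit read from the data, passing the limit was not always enough; inconclusive = exactly half the replicates above a set limit; inactive = most replicates below a set limit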;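 note: all wells also contain fluconazole at 8 µg/ml as a sub-toxic cotreatment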
Neddyl inh conf = cullin neddylation inhibition, confirmation | shares compounds with Neddylation inh | TR-FRET cullin neddylation biochemical assay | calls only at 25 µM | 1,800 compounds, 13% hits; in the data active = inhibition above about 40%;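 note: neddylation substrate is the cullin 1 ring ligase complex with SKP2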
Hits are given with their value; - = inactive; ? = inconclusive; . = no result given; + = active, no number.

SMILES | Neddylation inh | HIF activator | proCasp3 act | GAA850 FXN act | procasp7 counter | Calb FLC | Neddyl inh conf
CC1CCCC(C)N1CCCNC(=O)c1ccc2c(c1)NC(=O)c1ccccc1S2 (stereo not drawn) | - | - | - | - | - | ? | .
CCc1cc(=O)oc2c(C)c(OCC(=O)N3CCC(C(=O)O)CC3)ccc12 | 43 | - | - | - | - | - | +
Cc1cc(C(=O)CSc2nnnn2C)c(C)n1-c1ccc2c(c1)OCCO2 | - | - | - | - | - | - | .
COc1ccc(/C(C)=N/NC(=O)C2CC2)cc1 | - | - | - | - | - | - | .
C[C@@H]1CCCCO[C@H](CN(C)C(=O)Nc2ccccc2)[C@@H](C)CN([C@H](C)CO)C(=O)c2cc(NS(=O)(=O)c3cn(C)cn3)ccc2O1 | - | . | . | - | . | . | .
COCC1CCN(C(=O)c2cc(COc3cccc4cnccc34)on2)CC1 | 55 | - | - | - | - | - | .
COc1ccc(C2CC(c3ccccc3)Nc3nc(NC(=O)c4ccco4)nn32)cc1 (stereo not drawn) | 40 | - | - | - | - | - | -
COc1ccc(Br)cc1/C=N/NC(=O)c1ccc(COc2ccc3c(c2)CCC3)o1 | - | - | - | - | - | - | .
COCC1CCN(C(=O)c2cc(COc3ccc(F)cc3Cl)on2)C1 (stereo not drawn) | - | . | . | - | . | . | .
COc1cc(Cl)ccc1OC1(C)CCN(Cc2cccc(OC)c2OC)C1 (stereo not drawn) | - | . | . | - | . | . | .
S=c1[nH]c2nc(Cl)c(Cl)nc2[nH]1 | 41 | . | . | - | . | . | +
CC(C)Cn1c2nc3ccccc3nc2c2c(=O)n(CCN3CCOCC3)cnc21 | 42 | - | - | - | - | - | -
CCN(CC)c1ccc2cc(S(=O)(=O)c3ccc(C)cc3)c(=O)oc2c1 | . | - | - | - | - | 101 | .
COC(=O)c1c(C)nc(C)c2c(=O)oc3ccccc3c12 | - | - | - | - | - | - | .
Cc1ccc(/C=N/Nc2nc(Cl)c(Cl)cc2Cl)s1 | - | - | - | - | - | - | .
N#Cc1ccccc1OCC(=O)N1N=C(c2cccs2)CC1c1ccco1 (stereo not drawn) | 51 | . | - | - | - | . | -
CCOC(=O)C1=CCC(c2ccccc2)N(S(=O)(=O)c2ccccc2C)C1 (stereo not drawn) | - | . | . | . | . | . | .
Cc1cccc(C)c1NC(=O)C1c2ccccc2OCC(=O)N1CCCN1CCOCC1 (stereo not drawn) | - | . | . | . | . | . | .
CCOc1cc(S(=O)(=O)NCc2ccco2)c(OCC)cc1-n1cnnn1 | 43 | - | - | - | - | - | .
CN1CCN(CCC(=O)N/N=C/c2ccccc2F)CC1 | - | - | - | - | - | - | .
CCNC(=O)C1CCCN(C(=O)c2ccc(C(=O)OC)cc2)CC1 (stereo not drawn) | - | . | . | - | . | . | .
O=C1CCC/C(=N\NC(=O)c2ccc(CSc3cccc4cccnc34)cc2)C1 | 46 | - | - | - | - | - | -
COC(=O)/C(=C\c1ccc2c(c1)c1ccccc1n2C)NC(=O)c1ccccc1 | 42.3 | - | - | - | - | - | -
Nc1nonc1-n1nnc(C(=O)N/N=C/c2ccc(Cl)cc2Cl)c1CN1CCCCC1 | - | - | - | - | - | - | .
COc1ccc(C2c3[nH]c4ccccc4c3CCN2Cc2ccoc2)c(F)c1 (stereo not drawn) | 41.4 | - | - | - | - | - | -
SMILES | Neddylation inh | HIF activator | proCasp3 act | GAA850 FXN act | procasp7 counter | Calb FLC | Neddyl inh conf
O=[N+]([O-])c1cccc(-c2nnc(-c3ccccc3)o2)c1 | - | - | - | - | - | - | .
CCN1CCN(C(CCc2ccccc2)C(=O)NC2CCCCC2)CC1 (stereo not drawn) | - | . | . | . | . | . | .
COc1ccc([C@@H]2[C@@H]3C(=O)N(C(C)(C)C)C(=O)[C@@H]3[C@]3(Cc4ccc(Cl)cc4)C(=O)N(c4cccc(C)c4)C(=O)N23)cc1 | - | - | - | - | - | - | .
CC(=O)N(CC#CCN(C(C)=O)c1ccccc1)c1ccccc1 | - | . | . | - | . | . | .
CC(=O)Nc1c2c(nn1-c1ccc(F)cc1)CSC2 | - | - | - | - | - | - | .
CCOC(=O)N1CCN(Cc2ccccc2Cl)CC1 | - | . | - | - | - | . | .
Cc1ccc(C(=O)N/N=C\c2ccc(-c3ccc(Cl)c(Cl)c3)o2)cn1 | 43 | - | - | - | - | - | -
COc1cccc(OC)c1C(=O)NC(=S)NNC(=O)[C@H]1C[C@@H]1c1ccccc1 | 48 | - | - | - | - | - | -
COc1ccc(OC)c(/C=N/NC(=O)c2[nH]ncc2Br)c1 | . | - | - | - | - | - | .
COc1ccc(-c2ccc(C(=O)NC3CCCCC3)c3occc23)c(C)c1 | 40.4 | . | . | - | . | . | -
N#C/C(=C\c1cccs1)c1nc2ccccc2[nH]1 | - | - | - | - | - | - | .
COc1ccc(CN(C)c2ccc(S(=O)(=O)N3CCN(C)CC3)cc2[N+](=O)[O-])cc1OC | - | . | - | - | - | . | .
Cc1cc(C)c(N2C(=O)CC(Sc3ccccc3N)C2=O)c(C)c1 (stereo not drawn) | - | . | . | - | . | . | .
O=C(CCn1cnc2ccccc21)N/N=C/c1ccccc1O | 40.8 | - | - | - | - | ? | -
CCc1ccc(S(=O)(=O)Nc2c(NC3CCCCC3)c3ccccc3oc2=O)cc1 | 43 | - | - | - | - | - | +
COc1ccc(NS(=O)(=O)c2cccc(C(=O)N/N=C/c3ccc(O)cc3)c2)cc1 | 43 | - | - | - | - | - | -
CCCc1c(C)[nH]c2nc3ccccc3n2c1=O | 46 | - | - | - | - | - | -
c1ccc(-c2cc3c(-n4cccc4)ncnc3o2)cc1 | 38 | - | - | - | - | - | -
CCOC(=O)c1sc2nc[nH]c(=O)c2c1C | - | - | - | - | - | - | .
CCOC(=O)C(=CNc1ccc(O)c(C(=O)OC)c1)C(=O)OCC | 43 | - | - | - | - | - | -
CSc1ccc(/C=N/n2c(Cc3ccc(Br)cc3)n[nH]c2=S)cc1 | - | - | - | - | - | - | .
CCOC(=O)c1c(CN(CC)CC)oc2ccc(OC)cc12 | 37.7 | - | - | - | - | - | -
CC(=O)NC(c1cc(Cl)c2cccnc2c1O)C1CC1 (stereo not drawn) | - | . | - | - | - | . | .
Cc1cc2[nH]c(=O)c(=O)[nH]c2cc1S(=O)(=O)N1CCN(c2cccc(C)c2C)CC1 | - | - | - | - | - | - | .
